Laboratory results published in ChEMBL document CHEMBL2046280, “Discovery of the novel potent and selective FLT3 inhibitor 1-{5-[7-(3- morpholinopropoxy)quinazolin-4-ylthio]-[1,3,4]thiadiazol-2-yl}-3-p-tolylurea and its anti-acute myeloid leukemia (AML) activities in vitro and in vivo” (J Med Chem, 2012).
Active and inactive are the calls of the source. The rule behind the calls is not given here.

Experiments:
[1] = Cytotoxicity against human HCC827 cells after 72 hrs by MTT assay; conditions: HCC827, 72 h
[2] = system: A549; assay: Cytotoxicity against human A549 cells after 72 hrs by MTT assay; conditions: A549, 72 h
[3] = system: PC-9; assay: Cytotoxicity against human PC9 cells after 72 hrs by MTT assay; conditions: PC-9, 72 h
[4] = system: BT-474; assay: Cytotoxicity against human BT474 cells after 72 hrs by MTT assay; conditions: BT-474, 72 h
[5] = system: MCF7; assay: Cytotoxicity against human MCF7 cells after 72 hrs by MTT assay; conditions: MCF7, 72 h
[6] = system: LoVo; assay: Cytotoxicity against human LoVo cells after 72 hrs by MTT assay
[7] = system: HeLa; assay: Cytotoxicity against human HeLa cells after 72 hrs by MTT assay
[8] = system: DU-145; assay: Cytotoxicity against human DU145 cells after 72 hrs by MTT assay; conditions: DU-145, 72 h
[9] = system: MV4-11; assay: Antitumor activity against human MV4-11 cells xenografted in NOD-SCID mouse assessed as tumor regression at 20 mg/kg, ip administered qd for 21 days measured after 2 to 3 days of last dose by hematoxylin staining; assay type: functional, organism-based; set-up: dose 20 mg/kg
In short: (§1)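 NOD-SCID mice bearing MV4-11 tumours received 20 mg/kg/d ip and were sacrificed at set times after dosing. Tumours were formalin-fixed and paraffin-embedded, and 4−8 μm sections were cut. Proliferation by Ki67 immunostaining, apoptosis by TUNEL staining, tissue by hematoxylin staining; light-microscope imaging.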

[10] = system: Mus musculus; assay: Toxicity in NOD-SCID mouse bearing human MV4-11 cells assessed as signs of toxicity at 20 to 100 mg/kg, ip administered qd for 21 days; assay type: organism-based; set-up: dose 20-100 mg/kg, route intraperitoneal; conditions: in vivo, 504 h
In short: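 Female NOD-SCID mice (6−7 weeks old) received s.c. hind-flank injections of MV4-11 cells (100 μL of a 1 × 10⁸/mL suspension in serum-free medium). At 300−500 mm³, the mice were randomized into 4 groups of 6. They were dosed ip once daily for 21 days with 20, 40 or 100 mg/kg/d or vehicle (25% PEG400 plus 5% DMSO, 5 mL/kg). Body weight and signs of toxicity were followed throughout.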

[11] = system: MV4-11; assay: Downregulation of STAT5 protein expression in human MV4-11 cells at 10 to 300 nM after 5 hrs by Western blot analysis; assay type: functional, cell-based
[12] = system: MV4-11; assay: Downregulation of Erk1/2 protein expression in human MV4-11 cells at 10 to 300 nM after 5 hrs by Western blot analysis; assay type: functional, cell-based
[13] = system: MV4-11; assay: Antitumor activity against human MV4-11 cells xenografted in NOD-SCID mouse assessed as tumor growth inhibition at 20 mg/kg, ip once daily for 21 days measured every 3 days; assay type: functional; conditions: MV4-11, ip, route intraperitoneal, read-out: GI
In short: (§2)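 Female NOD-SCID mice, 6−7 weeks old, received 100 μL of MV4-11 cells (1 × 10⁸/mL in serum-free medium) s.c. in the hind flank. At 300−500 mm³ tumours, mice were randomized (6 per group). Drug was dissolved in 25% (v/v) PEG400 plus 5% DMSO and given ip once daily at 5 mL/kg. Calipers every 3 days; volume = a × b²/2.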

[14] = system: MV4-11; assay: Antitumor activity against human MV4-11 cells xenografted in NOD-SCID mouse assessed as tumor growth inhibition at 40 mg/kg, ip once daily for 21 days measured every 3 days; assay type: functional; conditions: MV4-11, ip, route intraperitoneal, read-out: GI; in short: as §2
[15] = system: MV4-11; assay: Antitumor activity against human MV4-11 cells xenografted in NOD-SCID mouse assessed as increase in apoptotic cells at 20 mg/kg, ip administered qd for 21 days measured after 2 to 3 days of last dose by TUNEL analysis; assay type: functional, organism-based; set-up: dose 20 mg/kg; conditions: TDE = time-dependent effect; in short: as §1
[16] = target: T1, Receptor-type tyrosine-protein kinase FLT3 (Homo sapiens, UniProt P36888); assay: Inhibition of human FLT3
T1 sequence (P36888 whole entry): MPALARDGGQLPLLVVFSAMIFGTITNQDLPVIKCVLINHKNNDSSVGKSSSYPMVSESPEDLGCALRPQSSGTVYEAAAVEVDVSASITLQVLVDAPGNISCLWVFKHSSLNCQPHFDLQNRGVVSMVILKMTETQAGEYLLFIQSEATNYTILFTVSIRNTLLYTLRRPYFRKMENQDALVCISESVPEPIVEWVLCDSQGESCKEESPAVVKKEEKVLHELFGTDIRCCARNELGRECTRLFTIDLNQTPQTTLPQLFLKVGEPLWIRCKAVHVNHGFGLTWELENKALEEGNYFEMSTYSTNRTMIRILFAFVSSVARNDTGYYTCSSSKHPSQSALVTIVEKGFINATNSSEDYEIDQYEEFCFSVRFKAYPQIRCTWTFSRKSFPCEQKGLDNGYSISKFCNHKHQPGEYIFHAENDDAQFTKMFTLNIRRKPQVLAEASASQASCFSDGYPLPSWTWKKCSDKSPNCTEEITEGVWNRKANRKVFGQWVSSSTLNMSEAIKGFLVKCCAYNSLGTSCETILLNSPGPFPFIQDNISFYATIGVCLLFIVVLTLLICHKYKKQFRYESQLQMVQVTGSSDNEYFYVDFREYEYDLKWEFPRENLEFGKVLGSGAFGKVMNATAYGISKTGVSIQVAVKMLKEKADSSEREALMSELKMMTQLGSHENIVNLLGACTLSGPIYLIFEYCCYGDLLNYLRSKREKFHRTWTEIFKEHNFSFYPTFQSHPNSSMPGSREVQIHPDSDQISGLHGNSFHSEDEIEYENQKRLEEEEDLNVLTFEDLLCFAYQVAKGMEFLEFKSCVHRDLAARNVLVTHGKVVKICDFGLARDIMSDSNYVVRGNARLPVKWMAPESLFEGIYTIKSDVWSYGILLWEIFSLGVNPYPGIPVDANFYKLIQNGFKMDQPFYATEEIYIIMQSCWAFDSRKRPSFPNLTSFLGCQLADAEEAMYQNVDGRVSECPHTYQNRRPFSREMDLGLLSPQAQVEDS
In short: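 Human FLT3 kinase assayed across a dose−response series at 200 μM ATP.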

[17] = target: Macrophage colony-stimulating factor 1 receptor (Homo sapiens, UniProt P07333); assay: Inhibition of human FMS
[18] = target: Vascular endothelial growth factor receptor 3 (Homo sapiens, UniProt P35916); assay: Inhibition of human FLT4
[19] = target: Hepatocyte growth factor receptor (Homo sapiens, UniProt P08581); assay: Inhibition of human Met
[20] = target: Serine/threonine-protein kinase pim-1 (Homo sapiens, UniProt P11309); assay: Inhibition of human Pim1
[21] = target: Tyrosine-protein kinase SYK (Homo sapiens, UniProt P43405); assay: Inhibition of human Syk
[22] = target: RAF proto-oncogene serine/threonine-protein kinase (Homo sapiens, UniProt P04049); assay: Inhibition of human c-Raf
[23] = Cmax in Sprague-Dawley rat at 40 mg/kg, ip; assay type: ADME, organism-based; set-up: dose 40 mg/kg, route intraperitoneal; conditions: in vivo
In short: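 Male Sprague−Dawley rats (200−250 g), n = 3, fasted overnight, with a femoral-vein catheter for blood sampling. Single 40 mg/kg ip dose; plasma drug levels measured by LC-MS/MS.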

[24] = system: U-937; assay: Cytotoxicity against human U937 cells after 72 hrs by MTT assay; conditions: U-937, 72 h

Sequence of Macrophage colony-stimulating factor 1 receptor (P07333 whole entry): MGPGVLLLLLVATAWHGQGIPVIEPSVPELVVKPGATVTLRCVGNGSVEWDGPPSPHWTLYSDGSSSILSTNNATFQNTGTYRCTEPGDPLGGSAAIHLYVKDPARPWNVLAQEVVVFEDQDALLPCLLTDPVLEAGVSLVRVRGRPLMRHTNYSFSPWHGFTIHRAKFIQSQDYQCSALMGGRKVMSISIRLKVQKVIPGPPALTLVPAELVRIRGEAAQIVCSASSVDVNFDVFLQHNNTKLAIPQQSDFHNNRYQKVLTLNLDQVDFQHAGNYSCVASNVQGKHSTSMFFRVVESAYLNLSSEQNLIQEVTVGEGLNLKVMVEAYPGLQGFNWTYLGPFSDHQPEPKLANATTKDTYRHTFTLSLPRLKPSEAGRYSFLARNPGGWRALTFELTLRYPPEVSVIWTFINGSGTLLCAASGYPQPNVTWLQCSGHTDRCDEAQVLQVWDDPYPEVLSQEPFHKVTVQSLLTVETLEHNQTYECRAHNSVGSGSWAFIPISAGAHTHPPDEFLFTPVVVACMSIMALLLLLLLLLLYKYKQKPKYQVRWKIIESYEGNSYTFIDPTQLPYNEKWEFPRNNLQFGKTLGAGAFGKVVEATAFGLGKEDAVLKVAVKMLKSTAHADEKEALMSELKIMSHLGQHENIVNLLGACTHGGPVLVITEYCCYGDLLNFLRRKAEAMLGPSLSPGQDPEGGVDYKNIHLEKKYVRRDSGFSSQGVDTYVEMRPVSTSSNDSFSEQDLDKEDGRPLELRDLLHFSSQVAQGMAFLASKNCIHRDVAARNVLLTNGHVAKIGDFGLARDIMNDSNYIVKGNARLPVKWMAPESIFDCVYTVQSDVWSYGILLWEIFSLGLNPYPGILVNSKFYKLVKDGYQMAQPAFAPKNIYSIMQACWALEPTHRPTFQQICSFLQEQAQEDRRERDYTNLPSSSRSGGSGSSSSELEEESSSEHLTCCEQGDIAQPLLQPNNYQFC
Sequence of Vascular endothelial growth factor receptor 3 (P35916 whole entry): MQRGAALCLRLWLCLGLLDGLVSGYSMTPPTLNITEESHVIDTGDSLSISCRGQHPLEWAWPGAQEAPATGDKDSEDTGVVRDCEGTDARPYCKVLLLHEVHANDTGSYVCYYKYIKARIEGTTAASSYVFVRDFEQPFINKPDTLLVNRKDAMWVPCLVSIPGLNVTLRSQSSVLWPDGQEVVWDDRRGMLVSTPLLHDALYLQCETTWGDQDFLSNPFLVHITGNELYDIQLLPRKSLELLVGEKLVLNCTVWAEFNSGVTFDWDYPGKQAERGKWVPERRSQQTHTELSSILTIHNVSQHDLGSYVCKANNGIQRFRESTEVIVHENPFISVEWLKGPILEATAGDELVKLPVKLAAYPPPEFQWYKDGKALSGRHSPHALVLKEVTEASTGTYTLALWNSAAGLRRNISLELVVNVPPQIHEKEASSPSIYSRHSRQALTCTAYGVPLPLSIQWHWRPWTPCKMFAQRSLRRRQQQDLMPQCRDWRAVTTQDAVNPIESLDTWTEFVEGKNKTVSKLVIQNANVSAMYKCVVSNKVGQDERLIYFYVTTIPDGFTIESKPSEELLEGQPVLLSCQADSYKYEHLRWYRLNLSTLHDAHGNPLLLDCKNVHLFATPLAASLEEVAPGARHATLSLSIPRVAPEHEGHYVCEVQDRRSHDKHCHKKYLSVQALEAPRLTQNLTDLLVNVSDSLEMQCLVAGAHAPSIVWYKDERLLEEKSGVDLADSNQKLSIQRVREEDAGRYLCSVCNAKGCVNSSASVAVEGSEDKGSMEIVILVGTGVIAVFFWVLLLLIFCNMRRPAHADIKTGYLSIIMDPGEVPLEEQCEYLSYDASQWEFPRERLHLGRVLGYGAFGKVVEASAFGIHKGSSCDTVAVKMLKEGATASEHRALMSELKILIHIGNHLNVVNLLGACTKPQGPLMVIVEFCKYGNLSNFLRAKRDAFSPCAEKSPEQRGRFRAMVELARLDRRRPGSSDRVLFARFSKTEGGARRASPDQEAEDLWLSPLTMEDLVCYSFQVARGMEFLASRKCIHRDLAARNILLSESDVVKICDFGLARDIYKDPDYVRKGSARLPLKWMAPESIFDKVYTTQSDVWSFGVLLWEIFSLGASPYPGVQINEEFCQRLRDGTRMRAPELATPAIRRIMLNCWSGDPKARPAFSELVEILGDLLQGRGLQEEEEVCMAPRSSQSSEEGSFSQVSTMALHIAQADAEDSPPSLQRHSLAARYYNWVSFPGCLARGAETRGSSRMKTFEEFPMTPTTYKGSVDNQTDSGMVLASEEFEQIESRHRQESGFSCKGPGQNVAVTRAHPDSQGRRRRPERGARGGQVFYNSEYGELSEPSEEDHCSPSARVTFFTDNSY
Sequence of Hepatocyte growth factor receptor (P08581 whole entry): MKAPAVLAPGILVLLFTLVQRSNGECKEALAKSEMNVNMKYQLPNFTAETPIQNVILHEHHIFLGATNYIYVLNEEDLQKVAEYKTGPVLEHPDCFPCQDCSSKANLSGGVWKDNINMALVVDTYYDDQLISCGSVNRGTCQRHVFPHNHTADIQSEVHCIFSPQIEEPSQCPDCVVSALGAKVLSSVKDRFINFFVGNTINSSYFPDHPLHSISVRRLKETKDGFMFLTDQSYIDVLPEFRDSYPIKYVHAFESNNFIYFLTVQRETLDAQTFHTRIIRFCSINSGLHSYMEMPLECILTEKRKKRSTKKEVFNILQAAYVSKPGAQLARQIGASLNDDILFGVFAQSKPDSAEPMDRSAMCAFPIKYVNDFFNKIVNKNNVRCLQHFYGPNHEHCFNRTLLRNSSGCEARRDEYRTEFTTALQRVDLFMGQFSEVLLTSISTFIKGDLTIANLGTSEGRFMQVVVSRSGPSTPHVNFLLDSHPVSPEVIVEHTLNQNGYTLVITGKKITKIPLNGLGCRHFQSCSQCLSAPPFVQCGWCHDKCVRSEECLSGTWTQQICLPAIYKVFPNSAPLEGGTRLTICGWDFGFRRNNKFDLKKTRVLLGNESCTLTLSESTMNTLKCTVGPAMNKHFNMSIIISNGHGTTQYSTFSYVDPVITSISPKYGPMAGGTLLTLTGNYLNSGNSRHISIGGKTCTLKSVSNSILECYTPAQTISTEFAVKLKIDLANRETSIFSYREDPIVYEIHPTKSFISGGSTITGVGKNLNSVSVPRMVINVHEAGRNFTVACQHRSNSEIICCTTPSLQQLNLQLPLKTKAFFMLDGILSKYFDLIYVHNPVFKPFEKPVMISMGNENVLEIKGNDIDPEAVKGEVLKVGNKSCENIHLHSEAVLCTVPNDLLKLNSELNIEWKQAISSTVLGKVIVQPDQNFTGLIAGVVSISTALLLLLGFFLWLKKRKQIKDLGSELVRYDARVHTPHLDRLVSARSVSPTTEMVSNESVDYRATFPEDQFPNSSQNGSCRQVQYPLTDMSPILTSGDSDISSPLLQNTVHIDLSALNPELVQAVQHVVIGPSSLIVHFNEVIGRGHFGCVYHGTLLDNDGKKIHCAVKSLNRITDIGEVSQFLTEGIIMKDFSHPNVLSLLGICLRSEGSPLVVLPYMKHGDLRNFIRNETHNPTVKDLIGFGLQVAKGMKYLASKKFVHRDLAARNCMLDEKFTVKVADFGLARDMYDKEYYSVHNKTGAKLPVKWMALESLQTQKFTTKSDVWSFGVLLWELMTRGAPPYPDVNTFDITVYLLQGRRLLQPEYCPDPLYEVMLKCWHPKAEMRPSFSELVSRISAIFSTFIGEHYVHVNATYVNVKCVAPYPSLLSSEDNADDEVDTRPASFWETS
Sequence of Serine/threonine-protein kinase pim-1 (P11309 whole entry): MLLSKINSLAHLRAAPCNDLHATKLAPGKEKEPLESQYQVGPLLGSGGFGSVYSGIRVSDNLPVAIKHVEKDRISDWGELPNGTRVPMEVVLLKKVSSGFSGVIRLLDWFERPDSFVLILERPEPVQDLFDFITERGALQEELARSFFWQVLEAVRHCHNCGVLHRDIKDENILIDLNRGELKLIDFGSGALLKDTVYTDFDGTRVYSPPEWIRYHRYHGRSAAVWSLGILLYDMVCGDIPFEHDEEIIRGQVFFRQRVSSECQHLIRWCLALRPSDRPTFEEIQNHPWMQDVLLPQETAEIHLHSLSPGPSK
Sequence of RAF proto-oncogene serine/threonine-protein kinase (P04049 whole entry): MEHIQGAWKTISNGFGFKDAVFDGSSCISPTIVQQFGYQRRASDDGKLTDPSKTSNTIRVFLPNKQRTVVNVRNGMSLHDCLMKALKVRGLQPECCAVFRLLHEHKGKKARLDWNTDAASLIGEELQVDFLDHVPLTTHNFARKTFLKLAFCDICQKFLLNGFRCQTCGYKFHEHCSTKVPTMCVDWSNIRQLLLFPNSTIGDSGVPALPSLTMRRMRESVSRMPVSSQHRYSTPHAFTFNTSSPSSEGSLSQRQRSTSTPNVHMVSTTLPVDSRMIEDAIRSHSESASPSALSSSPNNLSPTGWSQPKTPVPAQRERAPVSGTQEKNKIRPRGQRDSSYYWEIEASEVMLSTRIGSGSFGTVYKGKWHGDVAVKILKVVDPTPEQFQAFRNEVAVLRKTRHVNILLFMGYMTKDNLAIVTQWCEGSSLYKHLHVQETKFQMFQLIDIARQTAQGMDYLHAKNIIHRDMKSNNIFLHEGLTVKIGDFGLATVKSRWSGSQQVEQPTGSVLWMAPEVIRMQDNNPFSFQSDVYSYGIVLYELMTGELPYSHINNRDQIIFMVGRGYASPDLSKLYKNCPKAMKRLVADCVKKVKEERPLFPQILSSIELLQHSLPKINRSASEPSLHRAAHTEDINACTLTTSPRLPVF

In the case of `Cc1ccc(NC(=O)Nc2nnc(Sc3ncnc4cc(OCCCN5CCOCC5)ccc34)s2)cc1`, the IC50 [1] is reported as 12.5 µM, the IC50 [2] is reported as greater than 20 µM and the IC50 [3] is reported as 3.72 µM. It also gave an IC50 [4] greater than 20 µM, an IC50 [5] greater than 20 µM and an IC50 [6] greater than 20 µM. For the same compound, the IC50 [7] was greater than 20 µM, the IC50 [8] was 18.6 µM and the Activity [9] was “Active”. The Activity [10] was “Non-toxic”, the Activity [11] was “inactive” and the Activity [12] was “inactive”. The inhibition in vivo at 20 mg/kg [13] was 66%, the inhibition in vivo at 40 mg/kg [14] was 84% and the Activity [15] was “tde”. The IC50 [16] was 0.01 µM, the IC50 [17] was 2.8 µM and the IC50 [18] was 3.7 µM. For the same compound, the IC50 [19] was greater than 10 µM, the IC50 [20] was greater than 10 µM and the IC50 [21] was greater than 10 µM. The IC50 [22] was greater than 10 µM, the Cmax [23] was 5310 ng/mL and the IC50 [24] was greater than 10 µM.
